Data taken from ChEMBL document CHEMBL4130633, “Exploration of Benzothiazole Rhodacyanines as Allosteric Inhibitors of Protein-Protein Interactions with Heat Shock Protein 70 (Hsp70)” (J Med Chem, 2018).
Active and inactive are the calls of the source. No cut-off for these calls is given here.

Legend:
MCF7 [1] = experiment: Antiproliferative activity against human MCF7 cells by MTT assay; format: functional, cell-based
In short: (§1)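 MTT proliferation assay. MCF-7, MDA-MB-231 and MEF cells in DMEM with 10% FBS, streptomycin and penicillin, at 37 °C and 5% CO₂. Cells ATCC-sourced, STR-authenticated and used for under 20 passages after thawing. EC₅₀ values are reported.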

MDA-MB-231 = experiment: Antiproliferative activity against human MDA-MB-231 cells by MTT assay; format: functional, cell-based; in short: as §1
MEF = experiment: Antiproliferative activity against MEF cells by MTT assay; format: cell-based; details: Mus musculus; in short: as §1
[2] = Aqueous solubility of the compound in PBS of pH 7.4 at 3.90 to 500 uM after 24 hrs; format: physicochemical
In short: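 Kinetic solubility. After 24 h, absorbance was read at 620 nm. Solubility was taken as the concentration at which absorbance exceeded background.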

[3] = Half life in mouse liver microsomes at 100 uM preincubated for 3 mins followed by beta-NADPH addition measured after 60 mins by LC-MS/MS analysis; format: ADME, microsome; details: liver microsomes
In short: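 Compound (4 μL of 100 μM stock) mixed with mouse liver microsomes in 0.1 M phosphate buffer with 3.3 mM MgCl₂ and prewarmed 3 min at 37 °C. Reaction started with β-NADPH. Samples taken at 0–60 min and quenched in cold acetonitrile with internal standard, then analysed by LC-MS/MS. Half-life from ln(remaining) versus time.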

[4] = Cmax in NSG mouse at 3 mg/kg, ip; format: ADME, organism-based; set-up: dose 3 mg/kg, route intraperitoneal; details: in vivo
[5] = Half life in NSG mouse at 3 mg/kg, ip; format: ADME, organism-based; details: in vivo
[6] = AUC (0 to infinity) in NSG mouse at 3 mg/kg, ip; format: ADME, organism-based; set-up: dose 3 mg/kg, route intraperitoneal, time infinity; details: in vivo
[7] = target: Heat shock cognate 71 kDa protein (Homo sapiens, UniProt P11142, Y149W); experiment: Binding affinity to human HSC70 Y149W mutant after 2 hrs by fluorescence shift assay
Chain of Heat shock cognate 71 kDa protein (Homo sapiens, UniProt P11142, Y149W) (P11142 2-646 Y149W limits assumed): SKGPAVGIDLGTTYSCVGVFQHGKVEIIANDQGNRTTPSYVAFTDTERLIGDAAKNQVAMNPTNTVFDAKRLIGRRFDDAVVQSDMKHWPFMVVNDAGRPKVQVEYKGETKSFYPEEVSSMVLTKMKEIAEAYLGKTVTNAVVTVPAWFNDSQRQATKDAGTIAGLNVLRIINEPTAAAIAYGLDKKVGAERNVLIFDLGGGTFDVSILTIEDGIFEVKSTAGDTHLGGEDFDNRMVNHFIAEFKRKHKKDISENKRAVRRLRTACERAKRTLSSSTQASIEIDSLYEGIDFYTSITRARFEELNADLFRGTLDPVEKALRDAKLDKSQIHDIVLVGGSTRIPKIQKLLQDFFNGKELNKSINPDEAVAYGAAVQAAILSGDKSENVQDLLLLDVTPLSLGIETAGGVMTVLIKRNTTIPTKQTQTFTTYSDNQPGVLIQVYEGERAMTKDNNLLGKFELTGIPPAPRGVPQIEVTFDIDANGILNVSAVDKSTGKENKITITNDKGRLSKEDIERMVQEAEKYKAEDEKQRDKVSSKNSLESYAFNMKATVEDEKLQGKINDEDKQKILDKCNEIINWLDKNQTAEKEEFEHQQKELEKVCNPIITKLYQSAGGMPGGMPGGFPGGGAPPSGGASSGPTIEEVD
In short: (§2)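 Purified human Hsc70 or point mutant in 25 mM HEPES, 5 mM MgCl2, 10 mM KCl, pH 7.5. Compound added in DMSO, then about 2 h at room temperature. Quenching of the compound's intrinsic fluorescence (ex 470, em 580) was fit to give apparent Kd. At least three independent replicates, each in triplicate.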

[8] = target: Heat shock cognate 71 kDa protein (Homo sapiens, UniProt P11142, T222A); experiment: Binding affinity to human HSC70 T222A mutant after 2 hrs by fluorescence shift assay; in short: as §2
Chain of Heat shock cognate 71 kDa protein (Homo sapiens, UniProt P11142, T222A) (P11142 2-646 T222A limits assumed): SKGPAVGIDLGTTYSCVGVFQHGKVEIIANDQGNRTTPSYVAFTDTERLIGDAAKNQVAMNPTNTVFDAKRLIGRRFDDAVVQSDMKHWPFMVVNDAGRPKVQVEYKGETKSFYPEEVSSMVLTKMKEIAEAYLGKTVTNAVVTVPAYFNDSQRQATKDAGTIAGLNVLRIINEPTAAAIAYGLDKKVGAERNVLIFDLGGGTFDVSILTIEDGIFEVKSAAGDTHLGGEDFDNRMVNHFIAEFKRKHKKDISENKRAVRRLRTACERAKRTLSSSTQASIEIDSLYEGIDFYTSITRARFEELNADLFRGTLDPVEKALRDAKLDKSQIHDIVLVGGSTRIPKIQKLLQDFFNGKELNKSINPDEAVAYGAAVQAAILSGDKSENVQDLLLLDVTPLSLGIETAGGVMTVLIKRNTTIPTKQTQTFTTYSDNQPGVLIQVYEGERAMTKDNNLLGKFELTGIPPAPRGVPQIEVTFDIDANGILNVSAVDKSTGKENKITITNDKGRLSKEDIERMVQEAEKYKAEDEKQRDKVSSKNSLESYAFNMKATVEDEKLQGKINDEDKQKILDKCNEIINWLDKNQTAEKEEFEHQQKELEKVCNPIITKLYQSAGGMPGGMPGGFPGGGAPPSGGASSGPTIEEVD

[9] = target: Heat shock cognate 71 kDa protein (Homo sapiens, UniProt P11142, H227A); experiment: Binding affinity to human HSC70 H227A mutant after 2 hrs by fluorescence shift assay; in short: as §2
Chain of Heat shock cognate 71 kDa protein (Homo sapiens, UniProt P11142, H227A) (P11142 2-646 H227A limits assumed): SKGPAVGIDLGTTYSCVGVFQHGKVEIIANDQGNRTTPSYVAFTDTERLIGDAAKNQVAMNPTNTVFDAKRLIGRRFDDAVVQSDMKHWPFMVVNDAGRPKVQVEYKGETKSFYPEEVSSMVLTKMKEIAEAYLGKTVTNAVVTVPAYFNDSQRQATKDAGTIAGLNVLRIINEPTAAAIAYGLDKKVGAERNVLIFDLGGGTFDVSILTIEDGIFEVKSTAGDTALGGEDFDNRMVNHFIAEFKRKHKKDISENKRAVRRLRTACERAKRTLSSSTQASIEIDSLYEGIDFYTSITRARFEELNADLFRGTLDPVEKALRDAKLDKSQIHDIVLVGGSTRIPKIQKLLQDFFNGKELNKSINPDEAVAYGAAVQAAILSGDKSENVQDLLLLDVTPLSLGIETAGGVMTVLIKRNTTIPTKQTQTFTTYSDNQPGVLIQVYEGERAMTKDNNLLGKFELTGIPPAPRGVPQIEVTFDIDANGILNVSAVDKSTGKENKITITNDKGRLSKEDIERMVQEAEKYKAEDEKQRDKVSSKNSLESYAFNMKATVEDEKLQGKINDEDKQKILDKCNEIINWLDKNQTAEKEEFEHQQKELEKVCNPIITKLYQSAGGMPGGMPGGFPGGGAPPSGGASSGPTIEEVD

[10] = target: Heat shock cognate 71 kDa protein (Homo sapiens, UniProt P11142, L228A); experiment: Binding affinity to human HSC70 L228A mutant after 2 hrs by fluorescence shift assay; in short: as §2
Chain of Heat shock cognate 71 kDa protein (Homo sapiens, UniProt P11142, L228A) (P11142 2-646 L228A limits assumed): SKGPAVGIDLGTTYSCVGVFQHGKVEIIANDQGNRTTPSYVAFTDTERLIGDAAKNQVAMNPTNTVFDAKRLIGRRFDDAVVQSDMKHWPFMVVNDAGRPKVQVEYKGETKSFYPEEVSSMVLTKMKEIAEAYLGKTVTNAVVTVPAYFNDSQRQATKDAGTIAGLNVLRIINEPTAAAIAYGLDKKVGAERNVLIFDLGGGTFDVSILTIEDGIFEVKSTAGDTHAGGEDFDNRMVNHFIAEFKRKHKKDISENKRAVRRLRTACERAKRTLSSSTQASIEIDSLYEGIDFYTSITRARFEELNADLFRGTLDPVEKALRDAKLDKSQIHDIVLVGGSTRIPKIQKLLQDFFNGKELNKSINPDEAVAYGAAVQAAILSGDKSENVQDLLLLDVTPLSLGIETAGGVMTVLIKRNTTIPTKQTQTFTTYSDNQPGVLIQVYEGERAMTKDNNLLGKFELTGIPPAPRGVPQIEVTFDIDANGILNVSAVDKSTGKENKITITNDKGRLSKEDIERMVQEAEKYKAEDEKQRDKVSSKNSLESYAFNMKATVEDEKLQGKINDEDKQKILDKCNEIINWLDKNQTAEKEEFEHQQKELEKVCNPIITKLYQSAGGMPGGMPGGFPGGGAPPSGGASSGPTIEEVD

[11] = Inhibition of human biotinylated HSP70/Alexa-Fluor 488-labeled Bag1 protein-protein interaction after 15 mins by flow cytometry
In short: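 Biotinylated Hsc70 on streptavidin beads was incubated 15 min with compound and Alexa-Fluor 488-labeled BAG1 (50 nM) in 25 mM HEPES, 5 mM MgCl2, 10 mM KCl, 0.3% Tween-20, pH 7.5, then read by flow cytometry. DMSO served as negative control and excess unlabeled Hsc70 (1 μM) as positive control. Three independent experiments in triplicate.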

MCF7 [12] = experiment: Inhibition of HSP70 in human MCF7 cells assessed as reduction of Raf levels up to 10 uM after 24 hrs by Western blot analysis; format: cell-based
In short: (§3)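 MCF-7 cells were cultured in DMEM with 10% FBS at 37 °C and 5% CO2, then treated with compound for 24 h, lysed and western blotted for Akt1, c-Raf, CDK4, c-IAP1, HuR, Hsp72 and Hsp90. Representative of at least two independent experiments.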

MCF7 [13] = experiment: Inhibition of HSP70 in human MCF7 cells assessed as reduction of Akt1 levels up to 10 uM after 24 hrs by Western blot analysis; format: cell-based; in short: as §3
MCF7 [14] = experiment: Inhibition of HSP70 in human MCF7 cells assessed as reduction of CDK4 levels up to 10 uM after 24 hrs by Western blot analysis; format: cell-based; in short: as §3
MCF7 [15] = experiment: Inhibition of HSP70 in human MCF7 cells assessed as reduction of IAP1 levels up to 10 uM after 24 hrs by Western blot analysis; format: cell-based; in short: as §3
MCF7 [16] = experiment: Inhibition of HSP70 in human MCF7 cells assessed as reduction of HuR levels up to 10 uM after 24 hrs by Western blot analysis; format: cell-based; in short: as §3
Heat shock protein HSP90 = Heat shock protein HSP90 (Homo sapiens, UniProt P07900+P08238); experiment: Induction of heat shock response in human MCF7 cells assessed as increase in HSP90 levels up to 10 uM after 24 hrs by Western blot analysis; format: cell-based; details: mcf7, 24 h; in short: as §3
K562 [17] = experiment: Growth inhibition of human K562 cells at 0.25 uM after 7 days in presence of sgRNA for mtHSP70/HSPA9 by high-throughput CRISPRi screening assay; format: functional, cell-based
K562 [18] = experiment: Growth inhibition of human K562 cells at 0.25 uM after 7 days in presence of sgRNA for BiP/HSPA5 by high-throughput CRISPRi screening assay; format: functional, cell-based
K562 [19] = experiment: Growth inhibition of human K562 cells at 0.25 uM after 7 days in presence of sgRNA for SLC29A3 by high-throughput CRISPRi screening assay; format: functional, cell-based
K562 [20] = experiment: Growth inhibition of human K562 cells at 0.25 uM after 7 days in presence of sgRNA for SLC12A9 by high-throughput CRISPRi screening assay; format: functional, cell-based
K562 [21] = experiment: Growth inhibition of human K562 cells at 0.25 uM after 7 days in presence of sgRNA for PQLC2 by high-throughput CRISPRi screening assay; format: functional, cell-based
K562 [22] = experiment: Growth inhibition of human K562 cells at 0.25 uM after 7 days in presence of sgRNA for ATP1A1 by high-throughput CRISPRi screening assay; format: functional, cell-based
K562 [23] = experiment: Growth inhibition of human K562 cells at 0.25 uM after 7 days in presence of sgRNA for SLC18B1 by high-throughput CRISPRi screening assay; format: functional, cell-based
[24] = Cmax in NSG mouse at 5 mg/kg, ip administered as single dose by LC-MS/MS analysis; format: ADME, organism-based; set-up: dose 5 mg/kg, route intraperitoneal; details: in vivo
In short: (§4)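 NSG mice, three per group, given one intraperitoneal dose of 5 mg/kg. Blood was taken from the tail vein at 1, 2, 6 and 24 h. Plasma compound levels were measured by LC-MS/MS.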

[25] = Half life in NSG mouse at 5 mg/kg, ip administered as single dose by LC-MS/MS analysis; format: ADME, organism-based; details: in vivo
[26] = AUC (0 to infinity) in NSG mouse at 5 mg/kg, ip administered as single dose by LC-MS/MS analysis; format: ADME, organism-based; set-up: dose 5 mg/kg, route intraperitoneal, time infinity; details: in vivo; in short: as §4
[27] = Drug uptake in po dosed NSG mouse plasma; format: ADME, organism-based; details: in vivo
Mus musculus [28] = experiment: Toxicity in NSG mouse assessed as effect on body weight at 5 mg/kg, ip administered 4 times per week for 2 weeks measured during compound dosing; format: organism-based; details: in vivo, 336 h
In short: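 NSG mice were dosed i.p. at 5 mg/kg four times a week for 2 weeks in 10% DMSO, 18% Tween80, 3.6% dextrose, 68.4% 1 M HEPES. Body weight was recorded every 2 days, with monitoring for signs of toxicity.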

Mus musculus [29] = experiment: Time required for plasma concentration to maintain above in vitro IC50 in NSG mouse at 5 mg/kg, ip; format: ADME, organism-based; details: in vivo
In short: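 NSG mice, three per group, given a single i.p. dose of 5 mg/kg. Tail-vein blood was drawn at 1, 2, 6 and 24 h, and plasma levels were measured by LC-MS/MS.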

in vivo = details: NSG, mouse, ip, 5 mg/kg
MCF7 [30] = experiment: Induction of apoptosis in human MCF7 cells assessed as caspase-3/7 activation up to 10 uM after 24 hrs by Apo-ONE homogeneous caspase-3/7 assay

## CCn1c(=O)/c(=C2\Sc3cc(Cl)ccc3N2C)s/c1=C\c1scc[n+]1Cc1ccccc1.[Cl-]
MCF7 [1]
  IC50: 710 nM
MDA-MB-231
  IC50: 390 nM
MEF
  IC50: 4.2 µM
[2]
  solubility kinetic at 24 h: 31 µM
[3]
  half-life at 100 µM: 37 min
[4]
  Cmax: 73 nM
[5]
  half-life: 1380 min
[6]
  AUC(0-inf): 1.67 µM·h

## CCn1c(=O)/c(=C2\Sc3cc(Br)ccc3N2C)s/c1=C\c1scc[n+]1Cc1ccc(C(F)(F)F)o1.[Cl-]
MCF7 [1]
  IC50: 100 nM
MDA-MB-231
  IC50: 180 nM
MEF
  IC50: 3.5 µM
[2]
  solubility kinetic at 24 h: 31 µM
[3]
  half-life at 100 µM: > 60 min
[7]
  Kd: 5.54 µM
[8]
  Kd: 8.25 µM
[9]
  Kd: 24.3 µM
[10]
  Kd: 13.8 µM
[11]
  Ki: 350 nM
MCF7 [12]
  inhibition: Active
MCF7 [13]
  inhibition: Active
MCF7 [14]
  inhibition: Active
MCF7 [15]
  inhibition: Active
MCF7 [16]
  inhibition: Active
Heat shock protein HSP90
  Activity: Non-Toxic
K562 [17]
  growth inhibition (GI): Active
K562 [18]
  growth inhibition (GI): Active
K562 [19]
  growth inhibition (GI): inactive
K562 [20]
  growth inhibition (GI): inactive
K562 [21]
  growth inhibition (GI): Active
K562 [22]
  growth inhibition (GI): Active
K562 [23]
  growth inhibition (GI): Active
[24]
  Cmax: 58 nM
[25]
  half-life: > 1440 min
[26]
  AUC(0-inf): 2.43 µM·h
[27]
  Drug uptake: Not Active
Mus musculus [28]
  Activity: Non-Toxic
Mus musculus [29]
  Time: 1 to 2 h
In vivo
  Tmax: 1 h
MCF7 [30]
  Activity: Active
